ChEMBL document CHEMBL2440012, “Design, synthesis and anticonvulsant properties of new N-Mannich bases derived from 3-phenylpyrrolidine-2,5-diones” (Bioorg Med Chem, 2013)
Activity calls are given as the source filed them. The calls are words filed in the database; no cut-off is given here.

Tests used:
Mus musculus [1] = assay: Neurotoxicity in albino CF1 mouse assessed as minimum motor impairment at 300 mg/kg, ip measured after 4 hrs by rotorod test; type: toxicity, organism-based; parameters: dose 300 mg/kg, route intraperitoneal; settings: in vivo
In short: (§1)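 Male CF-1 mice given ip suspension in 0.5% methylcellulose/water at 30, 100 and 300 mg/kg; MES, scPTZ (pentylenetetrazole 85 mg/kg sc, CD97 dose for clonic seizures ≥5 s) and rotarod (inability to hold balance 1 min in each of three trials) assessed at 0.5 and 4 h; value is minimum dose active in half or more animals.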

Mus musculus [2] = assay: Neurotoxicity in albino CF1 mouse assessed as minimum motor impairment at 300 mg/kg, ip measured after 0.5 hr by rotorod test; type: toxicity, organism-based; parameters: dose 300 mg/kg, route intraperitoneal; settings: in vivo; in short: as §1
Mus musculus [3] = assay: Anticonvulsant activity in albino CF1 mouse assessed as protection against subcutaneous pentylenetetrazole-induced convulsion at 300 mg/kg, ip measured after 4 hrs; type: functional, organism-based; parameters: dose 300 mg/kg; in short: as §1
Mus musculus [4] = assay: Anticonvulsant activity in albino CF1 mouse assessed as protection against subcutaneous pentylenetetrazole-induced convulsion at 300 mg/kg, ip measured after 0.5 hrs; type: functional, organism-based; parameters: dose 300 mg/kg; in short: as §1
Mus musculus [5] = assay: Anticonvulsant activity in ip dosed albino CF1 mouse assessed as protection against maximal electroshock-induced seizures in half or more animals measured after 0.5 hr; type: functional; settings: read-out: MED; in short: as §1
Mus musculus [6] = assay: Anticonvulsant activity in ip dosed albino CF1 mouse assessed as protection against maximal electroshock-induced seizures in half or more animals measured after 4 hrs; type: functional; settings: read-out: MED; in short: as §1
Mus musculus [7] = assay: Anticonvulsant activity in albino CF1 mouse assessed as protection against maximal electroshock-induced seizures at 300 mg/kg, ip measured after 0.5 hr; type: functional, organism-based; parameters: dose 300 mg/kg; in short: as §1
Mus musculus [8] = assay: Anticonvulsant activity in albino CF1 mouse assessed as protection against maximal electroshock-induced seizures at 300 mg/kg, ip measured after 4 hrs; type: functional, organism-based; parameters: dose 300 mg/kg; in short: as §1
Mus musculus [9] = assay: Neurotoxicity in ip dosed albino CF1 mouse assessed as minimum motor impairment in half or more animals measured after 0.5 hrs by rotorod test; type: toxicity, organism-based; settings: in vivo; in short: as §1

## O=C1CC(c2cccc(Cl)c2)C(=O)N1CN1CCN(c2ccc(Cl)cc2)CC1 (racemic)
Mus musculus [1]
  Activity: Non-toxic
Mus musculus [2]
  Activity: Non-toxic
Mus musculus [3]
  Activity: inactive
Mus musculus [4]
  Activity: inactive
Mus musculus [5]
  minimal effective dose: 300 mg/kg
Mus musculus [6]
  minimal effective dose: 100 mg/kg

## O=C1CC(c2ccc(Cl)cc2)C(=O)N1CN1CCN(C2CCCCC2)CC1 (racemic)
Mus musculus [1]
  Activity: Non-toxic
Mus musculus [2]
  Activity: Non-toxic
Mus musculus [3]
  Activity: inactive
Mus musculus [4]
  Activity: inactive
Mus musculus [6]
  minimal effective dose: 100 mg/kg
Mus musculus [7]
  Activity: inactive

## O=C1CC(c2cccc(Cl)c2)C(=O)N1CN1CCN(c2cccc(Cl)c2)CC1 (racemic)
Mus musculus [1]
  Activity: Non-toxic
Mus musculus [2]
  Activity: Non-toxic
Mus musculus [3]
  Activity: inactive
Mus musculus [4]
  Activity: inactive
Mus musculus [7]
  Activity: inactive
Mus musculus [8]
  Activity: inactive

## O=C1CC(c2cccc(Cl)c2)C(=O)N1CN1CCN(c2ccccc2F)CC1 (racemic)
Mus musculus [1]
  Activity: Non-toxic
Mus musculus [9]
  MED: 300 mg/kg
Mus musculus [3]
  Activity: inactive
Mus musculus [4]
  Activity: inactive
Mus musculus [6]
  minimal effective dose: 100 mg/kg
Mus musculus [7]
  Activity: inactive

## O=C1CC(c2ccc(Cl)cc2)C(=O)N1CN1CCN(c2ncccn2)CC1 (racemic)
Mus musculus [1]
  Activity: Non-toxic
Mus musculus [9]
  MED: 300 mg/kg
Mus musculus [3]
  Activity: inactive
Mus musculus [4]
  Activity: inactive
Mus musculus [7]
  Activity: inactive
Mus musculus [8]
  Activity: inactive

## O=C1CC(c2ccccc2Cl)C(=O)N1CN1CCN(C2CCCCC2)CC1 (racemic)
Mus musculus [1]
  Activity: Non-toxic
Mus musculus [2]
  Activity: Non-toxic
Mus musculus [3]
  Activity: inactive
Mus musculus [4]
  Activity: inactive
Mus musculus [6]
  minimal effective dose: 100 mg/kg
Mus musculus [7]
  Activity: inactive

## O=C1CC(c2ccccc2Cl)C(=O)N1CN1CCN(c2ccc(Cl)cc2)CC1 (racemic)
Mus musculus [1]
  Activity: Non-toxic
Mus musculus [2]
  Activity: Non-toxic
Mus musculus [3]
  Activity: inactive
Mus musculus [4]
  Activity: inactive
Mus musculus [6]
  minimal effective dose: 300 mg/kg
Mus musculus [7]
  Activity: inactive

## O=C1CC(c2cccc(Cl)c2)C(=O)N1CN1CCN(c2ccccc2Cl)CC1 (racemic)
Mus musculus [1]
  Activity: Non-toxic
Mus musculus [2]
  Activity: Non-toxic
Mus musculus [3]
  Activity: inactive
Mus musculus [4]
  Activity: inactive
Mus musculus [7]
  Activity: inactive
Mus musculus [8]
  Activity: inactive

## O=C1CC(c2ccc(Cl)cc2)C(=O)N1CN1CCN(c2ccc(Cl)cc2)CC1 (racemic)
Mus musculus [1]
  Activity: Non-toxic
Mus musculus [2]
  Activity: Non-toxic
Mus musculus [3]
  Activity: inactive
Mus musculus [4]
  Activity: inactive
Mus musculus [7]
  Activity: inactive
Mus musculus [8]
  Activity: inactive

## O=C1CC(c2ccccc2)C(=O)N1CN1CCN(C2CCCCC2)CC1 (racemic)
Mus musculus [1]
  Activity: Non-toxic
Mus musculus [2]
  Activity: Non-toxic
Mus musculus [3]
  Activity: inactive
Mus musculus [4]
  Activity: inactive
Mus musculus [7]
  Activity: inactive
Mus musculus [8]
  Activity: inactive

## O=C1CC(c2ccccc2Cl)C(=O)N1CN1CCN(c2cccc(C(F)(F)F)c2)CC1 (racemic)
Mus musculus [1]
  Activity: Non-toxic
Mus musculus [2]
  Activity: Non-toxic
Mus musculus [3]
  Activity: inactive
Mus musculus [4]
  Activity: inactive
Mus musculus [6]
  minimal effective dose: 100 mg/kg
Mus musculus [7]
  Activity: inactive

## O=C1CC(c2ccc(Cl)cc2)C(=O)N1CN1CCN(c2cccc(C(F)(F)F)c2)CC1 (racemic)
Mus musculus [1]
  Activity: Non-toxic
Mus musculus [9]
  MED: 300 mg/kg
Mus musculus [3]
  Activity: inactive
Mus musculus [4]
  Activity: inactive
Mus musculus [6]
  minimal effective dose: 100 mg/kg
Mus musculus [7]
  Activity: inactive

## Cc1cccc(N2CCN(CN3C(=O)CC(c4cccc(Cl)c4)C3=O)CC2)c1 (racemic)
Mus musculus [1]
  Activity: Non-toxic
Mus musculus [9]
  MED: 100 mg/kg
Mus musculus [3]
  Activity: inactive
Mus musculus [4]
  Activity: inactive
Mus musculus [6]
  minimal effective dose: 30 mg/kg
Mus musculus [7]
  Activity: inactive

## O=C1CC(c2ccccc2Cl)C(=O)N1CN1CCN(c2ccccc2Cl)CC1 (racemic)
Mus musculus [1]
  Activity: Non-toxic
Mus musculus [2]
  Activity: Non-toxic
Mus musculus [3]
  Activity: inactive
Mus musculus [4]
  Activity: inactive
Mus musculus [7]
  Activity: inactive
Mus musculus [8]
  Activity: inactive
